pKi: −log10 of the molar value. One block for each molecule: values may come before it.
Tests used:
TSPO [1] = biological target: T1, TSPO (Rattus norvegicus, UniProt P16257); experiment: Pre-blocking PET study with non-radioactive VUIIS1008 in C6 glioma-bearing rats; assay type: in vivo; conditions: pre-blocking with VUIIS1008 10 mg/kg, range of 2 rats
Outline: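 In C6 glioma-bearing Wistar rats, the non-radioactive ligand (10 mg/kg i.v.) was given 5 min before a radiotracer bolus (1.2 ± 0.2 mCi via jugular catheter). Dynamic PET ran for 60 min with a metabolite-corrected arterial input function. Tumour and contralateral normal-brain TACs were fitted to a 2-tissue, 4-parameter model, and the range from 2 rats is reported.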

TSPO [2] = conditions: cited from earlier work; for enhancement in binding affinity compared to DPA-714: TSPO affinity vs DPA-714
TSPO [3] = biological target: T1, TSPO; experiment: Dynamic PET with compartmental modeling in C6 glioma-bearing rats; assay type: in vivo; conditions: for K1 / k2 / k3 / k4: 2-tissue 4-parameter model, n = 5, Mean ± SEM; for %ID/cc (90 min) / K1/k2 / VT=(K1/k2)(1+k3/k4) / k3/k4 (binding potential): C6-glioma bearing rats n = 5, Mean ± SEM
Outline: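 Male Wistar rats (10 weeks, ~300 g) were implanted with 1.0 × 10⁵ C6 cells in the right hemisphere 2 weeks before imaging, then catheterised and localised by T₂ MRI. Radiotracer 1.2 ± 0.2 mCi was given as a jugular bolus for 90-min dynamic PET with CT attenuation correction. Arterial input was TLC metabolite-corrected. Tumour and contralateral-brain TACs were fitted with 1- and 2-tissue models to give K₁–k₄, V_T and BP_ND.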

TSPO [4] = biological target: TSPO (Mus musculus, UniProt P50637); experiment: Dynamic PET accumulation and displacement of [18F]VUIIS1008 in healthy mice; assay type: in vivo
[5] = challenger 10 mg/kg at scan mid-point (30 min)

K1/k2 (TSPO [1]; normal brain): 0.059 – 0.061
VT=(K1/k2)(1+k3/k4) (TSPO [1]; normal brain): 0.380 – 0.615
k3/k4 (binding potential) (TSPO [1]; normal brain): 4.888 – 13.507
K1/k2 (TSPO [1]; tumor): 0.124 – 0.143
VT=(K1/k2)(1+k3/k4) (TSPO [1]; tumor): 0.618 – 0.767
k3/k4 (binding potential) (TSPO [1]; tumor): 3.972 – 4.368
VT ratio between tumor and normal brain (TSPO [3]; C6 glioma-bearing rats): 6.0
clearance of tracer from plasma (TSPO [3]; C6 glioma-bearing rats, n = 6): cleared rapidly
K1 (TSPO [3]; normal brain): 0.881 ± 0.392
k2 (TSPO [3]; normal brain): 2.078 ± 1.666
k3 (TSPO [3]; normal brain): 0.172 ± 0.070
k4 (TSPO [3]; normal brain): 0.037 ± 0.004
%ID/cc (90 min) (TSPO [3]; normal brain): 0.103 ± 0.031 %ID/cc
K1/k2 (TSPO [3]; normal brain): 0.86 mL/g
VT=(K1/k2)(1+k3/k4) (TSPO [3]; normal brain): 4.210 ± 1.612
k3/k4 (binding potential) (TSPO [3]; normal brain): 4.435 ± 1.387
K1/k2 (TSPO [3]; normal brain, listed as 18F-VUIIS1008): 0.855 ± 0.325 mL/g
K1 (TSPO [3]; tumor (C6 glioma)): 0.709 ± 0.306
k2 (TSPO [3]; tumor (C6 glioma)): 0.442 ± 0.101
k3 (TSPO [3]; tumor (C6 glioma)): 0.113 ± 0.013
k4 (TSPO [3]; tumor (C6 glioma)): 0.009 ± 0.002
%ID/cc (90 min) (TSPO [3]; tumor): 0.310 ± 0.051 %ID/cc
K1/k2 (TSPO [3]; tumor): 1.90 mL/g
VT=(K1/k2)(1+k3/k4) (TSPO [3]; tumor): 25.224 ± 10.035
k3/k4 (binding potential) (TSPO [3]; tumor): 12.63
K1/k2 (TSPO [3]; tumor, listed as 18F-VUIIS1008): 1.902 ± 0.816 mL/g
k3/k4 (binding potential) (TSPO [3]; tumor, listed as 18F-VUIIS1008): 12.634 ± 1.406
binding reversibility in healthy, TSPO-rich tissues (TSPO [4]; dynamic PET): reversible binding
Compound: CCc1cc(CC)n2nc(-c3ccc(OCC[18F])cc3)c(CC(=O)N(CC)CC)c2n1 [[^18F]VUIIS1008, 2-(5,7-diethyl-2-(4-(2-[^18F]fluoroethoxy)phenyl)pyrazolo[1,5-a]pyrimidin-3-yl)-N,N-diethylacetamide]
enhancement in binding affinity compared to DPA-714 (TSPO [2]): approximately 36 fold

displacement of [18F]VUIIS1008 from myocardium and lung tissue (TSPO [4]; [5]): rapid and significant displacement
displacement of [18F]VUIIS1008 from renal tissue (TSPO [4]; [5]): partial displacement
Compound: CCc1cc(CC)n2nc(-c3ccc(OCCF)cc3)c(CC(=O)N(CC)CC)c2n1 [VUIIS1008, 2-(5,7-diethyl-2-(4-(2-fluoroethoxy)phenyl)pyrazolo[1,5-a]pyrimidin-3-yl)-N,N-diethylacetamide]
enhancement in binding affinity compared to DPA-714 (TSPO [2]): 36 fold
pKi (TSPO [2]; read-out: Ki (binding affinity), TSPO): 9.52

Reference: PMC4372299 (Molecular imaging and biology : MIB : the official …, 2014)
